Assay results reported in ChEMBL document CHEMBL1131636, “Conformationally constrained analogues of the muscarinic agonist 3-(4-(methylthio)-1,2,5-thiadiazol-3-yl)-1,2,5,6-tetrahydro-1-methylpyr idine. Synthesis, receptor affinity, and antinociceptive activity” (J Med Chem, 1998).

How the values were obtained:
Mus musculus [1] = test: In vivo antinociceptive activity was measured using mouse grid shock (MGS) assay in mice upon subcutaneous administration; type: functional; details: sc
Summary of the method: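 Mice dosed sc by body weight, then shocked via stainless steel grid floor 30 min later. Vocalization detected acoustically. Percent increase in latency = (postdrug − predrug)/(cutoff − predrug) × 100 per animal, averaged per dose. Ten mice per dose and for controls. ED50 derived.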

Mus musculus [2] = test: Compound was tested for its ability to induce salivation in mice upon subcutaneous administration; type: functional; details: sc
Summary of the method: (§1)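 Mice dosed sc, scored just before the 30-min postdrug grid-shock test. Salivation or tremor rated 0–3 per animal. Scores multiplied by number of mice, summed per group (n = 10), and expressed as % of maximum sum (30). ED50 derived.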

[3] = biological target: T1, Muscarinic acetylcholine receptor M4 (Homo sapiens, UniProt P08173); test: Compound was evaluated for its ability to displace [3H]- N-methyl-scopolamine ([3H]-NMS) binding to cloned CHO cell lines expressing Muscarinic acetylcholine receptor M4; type: cell-based
T1 sequence (P08173 whole entry): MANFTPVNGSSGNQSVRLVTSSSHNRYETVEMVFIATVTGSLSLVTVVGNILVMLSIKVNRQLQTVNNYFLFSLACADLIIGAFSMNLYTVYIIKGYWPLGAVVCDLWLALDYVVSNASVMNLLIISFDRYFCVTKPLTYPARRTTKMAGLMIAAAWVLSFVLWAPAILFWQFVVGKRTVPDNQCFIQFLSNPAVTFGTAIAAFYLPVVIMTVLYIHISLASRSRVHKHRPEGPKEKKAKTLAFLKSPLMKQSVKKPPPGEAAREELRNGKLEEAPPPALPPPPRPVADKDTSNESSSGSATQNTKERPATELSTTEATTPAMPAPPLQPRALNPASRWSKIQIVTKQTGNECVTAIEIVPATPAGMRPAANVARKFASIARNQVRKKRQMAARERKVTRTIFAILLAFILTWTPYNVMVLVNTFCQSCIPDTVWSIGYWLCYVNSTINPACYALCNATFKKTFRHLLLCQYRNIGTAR

[4] = biological target: T2, Muscarinic acetylcholine receptor M1 (Homo sapiens, UniProt P11229); test: (§2) Compound was evaluated for its ability to displace [3H]N-methylscopolamine ([3H]NMS) binding to cloned CHO cell lines expressing Muscarinic acetylcholine receptor M1; type: cell-based
T2 sequence (P11229 whole entry): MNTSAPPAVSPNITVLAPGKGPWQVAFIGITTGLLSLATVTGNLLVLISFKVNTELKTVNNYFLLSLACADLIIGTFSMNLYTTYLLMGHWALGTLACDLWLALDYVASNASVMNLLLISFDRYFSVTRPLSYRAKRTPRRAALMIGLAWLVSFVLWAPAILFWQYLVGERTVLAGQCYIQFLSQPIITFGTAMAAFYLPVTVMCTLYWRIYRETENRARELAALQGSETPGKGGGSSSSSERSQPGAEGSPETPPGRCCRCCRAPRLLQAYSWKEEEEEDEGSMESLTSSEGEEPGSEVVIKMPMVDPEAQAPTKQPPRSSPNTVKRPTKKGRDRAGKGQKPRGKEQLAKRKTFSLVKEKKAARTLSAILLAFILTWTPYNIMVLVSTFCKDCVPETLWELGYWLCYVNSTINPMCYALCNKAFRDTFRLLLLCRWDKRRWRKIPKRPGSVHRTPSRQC

[5] = biological target: Muscarinic acetylcholine receptor M3 (Homo sapiens, UniProt P20309); test: Compound was evaluated for its ability to displace [3H]N-methylscopolamine ([3H]NMS) binding to cloned CHO cell lines expressing Muscarinic acetylcholine receptor M3; type: cell-based
[6] = biological target: T3, Muscarinic acetylcholine receptor M5 (Homo sapiens, UniProt P08912); test: Compound was evaluated for its ability to displace [3H]- N-methyl-scopolamine ([3H]NMS) binding to cloned CHO cell lines expressing Muscarinic acetylcholine receptor M5; type: cell-based
T3 sequence (P08912 whole entry): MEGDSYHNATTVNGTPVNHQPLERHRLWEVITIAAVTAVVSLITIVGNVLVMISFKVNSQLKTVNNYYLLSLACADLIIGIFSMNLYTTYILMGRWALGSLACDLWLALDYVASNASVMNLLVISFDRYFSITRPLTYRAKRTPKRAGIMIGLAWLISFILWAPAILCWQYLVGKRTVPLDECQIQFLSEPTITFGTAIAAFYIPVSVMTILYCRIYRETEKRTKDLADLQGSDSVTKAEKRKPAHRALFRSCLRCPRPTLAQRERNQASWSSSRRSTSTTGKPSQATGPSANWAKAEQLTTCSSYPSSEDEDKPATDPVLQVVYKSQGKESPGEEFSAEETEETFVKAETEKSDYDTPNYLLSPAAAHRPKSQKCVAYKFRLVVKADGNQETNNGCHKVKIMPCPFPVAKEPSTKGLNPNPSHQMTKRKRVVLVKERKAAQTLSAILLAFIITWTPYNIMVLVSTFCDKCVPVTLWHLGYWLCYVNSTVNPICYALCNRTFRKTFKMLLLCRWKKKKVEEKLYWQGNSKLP

[7] = biological target: T4, Muscarinic acetylcholine receptor M2 (Homo sapiens, UniProt P08172); test: Compound was evaluated for its ability to displace [3H]- N-methyl-scopolamine ([3H]NMS) binding to cloned CHO cell lines expressing Muscarinic acetylcholine receptor M2; type: cell-based
T4 sequence (P08172 whole entry): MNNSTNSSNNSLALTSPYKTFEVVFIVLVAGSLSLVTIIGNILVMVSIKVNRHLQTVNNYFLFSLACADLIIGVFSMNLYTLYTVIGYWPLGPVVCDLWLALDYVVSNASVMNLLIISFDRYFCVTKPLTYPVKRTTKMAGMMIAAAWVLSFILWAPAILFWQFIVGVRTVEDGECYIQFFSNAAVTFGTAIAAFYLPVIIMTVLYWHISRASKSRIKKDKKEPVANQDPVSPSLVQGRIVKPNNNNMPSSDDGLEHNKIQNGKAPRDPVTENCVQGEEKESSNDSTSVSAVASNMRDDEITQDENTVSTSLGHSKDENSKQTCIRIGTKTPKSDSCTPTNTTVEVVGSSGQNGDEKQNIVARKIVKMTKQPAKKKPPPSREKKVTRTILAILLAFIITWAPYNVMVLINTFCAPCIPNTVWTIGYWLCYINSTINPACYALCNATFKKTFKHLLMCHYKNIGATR

[8] = biological target: Muscarinic acetylcholine receptor; test: In vitro Binding affinity was measured on Muscarinic acetylcholine receptor on rat brain membranes using [3H]oxotremorine-M; design: species or system Membrane
Summary of the method: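 Rat brain homogenate washed by 40000g centrifugation and resuspended in Hepes pH 7.4. Incubated with 1.0 nM (final) [3H]Oxo-M for 30 min at 25 °C. […] Filtered on glass fiber, washed with ice-cold buffer, scintillation counted. IC50 from at least four concentrations in triplicate, Hill equation.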

Mus musculus [9] = test: Compound was tested for its ability to induce tremors in mice subcutaneous administration; type: functional; details: sc; summary of the method: as §1
[10] = biological target: T2, Muscarinic acetylcholine receptor M1; test: as §2; type: cell-based; remark: listed apart in the source
Summary of the method: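 Membranes from CHO cells expressing cloned m1 receptor, prepared in 20 mM sodium phosphate pH 7.4 (200g spin, then 40000g for 45 min at 4 °C; stored −80 °C). 23–45 μg protein incubated with [3H]NMS (5 nM as added) and test compound for 2 h. WGA-coated SPA beads added, counted after a further 2 h.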

[11] = biological target: Muscarinic acetylcholine receptor; test: In vitro Binding affinity was measured against Muscarinic acetylcholine receptor on rat brain membranes using [3H]oxotremorine-M

Muscarinic acetylcholine receptor M3, sequence (P20309 whole entry): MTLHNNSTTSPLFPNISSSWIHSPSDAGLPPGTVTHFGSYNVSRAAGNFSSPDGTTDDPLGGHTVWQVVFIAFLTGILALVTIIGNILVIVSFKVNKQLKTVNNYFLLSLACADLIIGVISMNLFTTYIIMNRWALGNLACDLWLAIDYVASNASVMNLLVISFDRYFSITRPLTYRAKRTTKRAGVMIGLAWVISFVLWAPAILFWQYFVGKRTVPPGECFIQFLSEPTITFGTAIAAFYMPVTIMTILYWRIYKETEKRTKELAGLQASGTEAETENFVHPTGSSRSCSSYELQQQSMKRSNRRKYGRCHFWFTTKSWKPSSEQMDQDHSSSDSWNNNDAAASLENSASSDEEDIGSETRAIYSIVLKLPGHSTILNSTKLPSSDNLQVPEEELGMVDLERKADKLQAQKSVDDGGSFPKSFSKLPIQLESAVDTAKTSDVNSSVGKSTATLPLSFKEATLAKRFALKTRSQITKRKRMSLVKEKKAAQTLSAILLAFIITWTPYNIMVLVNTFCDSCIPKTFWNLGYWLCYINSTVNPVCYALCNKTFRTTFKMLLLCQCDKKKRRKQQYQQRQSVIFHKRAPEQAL

| SMILES | ED50 (Mus musculus [1]) [mg/kg] | ED50 (Mus musculus [2]) [mg/kg] | IC50 [3] [µM] | IC50 [4] [µM] | IC50 [5] [µM] | IC50 [6] [µM] | IC50 [7] [µM] | IC50 [8] [µM] | ED50 (Mus musculus [9]) [mg/kg] | IC50 [10] [µM] | IC50 [11] [µM] |
| --- | --- | --- | --- | --- | --- | --- | --- | --- | --- | --- | --- |
| CN1CCC2=C(C1)c1nsnc1SC2 | 10.4 | 13 | 14.5 | 20.5 | 9.7 | 23 | 2.2 | 0.0278 | > 30 | – | – |
| CSc1nsnc1C1=CCCN(C)C1 | 4 | 6 | 1.2 | – | 1.6 | 2.1 | 0.48 | 0.0045 | > 10 | 1.8 | – |
| CSc1nsnc1C1=CCCNC1 | 1.8 | 7.4 | – | – | – | – | – | 0.0076 | 4.5 | – | – |
| CSc1nsnc1C1=C(C)CCN(C)C1 | > 30 | > 30 | > 100 | > 100 | > 100 | 100 | 100 | > 0.5 | > 30 | – | – |
| C1Cc2sc3nsnc3c2CN1 | 4.6 | 8.8 | – | – | – | – | – | 0.0355 | 15.8 | – | – |
| O=C1CCCN1CC#CCN1CCCC1 [OXOTREMORINE] | 0.038 | 0.2 | 5 | 9 | 17 | 8 | 0.4 | – | 0.2 | – | 0.005 |
| c1cc2nsnc2c2c1CCNC2 | 4.4 | 5.1 | 100 | 100 | 100 | 100 | 6.7 | 0.0445 | 6.4 | – | – |
| COC(=O)C1=CCCN(C)C1 [ARECOLINE] | 16 | 15 | – | – | – | – | – | – | 15 | – | – |
